Assay results reported in ChEMBL document CHEMBL1126084, “2-Acetylpyridine thiocarbonohydrazones. Potent inactivators of herpes simplex virus ribonucleotide reductase” (J Med Chem, 1992).

Legend:
Human alphaherpesvirus 1 [1] = assay: Inhibition of HSV-1 ribonucleotide reductase; set-up: concentration or dose not given beside the values; settings: concentration not given here
Method in brief: (§1)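 Partially purified HSV-1 ribonucleotide reductase, assayed by reduction of purified [14C]CDP in 200 mM Hepes Na+ pH 7.7, 10 mM dithiothreitol, 2 μM CDP (500 Ci/mol, 3–4 × Km), with and without 5 μM inhibitor unless otherwise indicated. First-order kinact (per hour) and v0 of decelerating product time courses come from iterative nonlinear least squares. kinact is the net increase over the uninhibited control, and % inhibition refers to v0.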

Human alphaherpesvirus 1 [2] = assay: Inhibitory index against HSV-1 ribonucleotide reductase
Method in brief: (§2)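 Index per eq 1 combines kinact and percent inhibition of initial velocity from reductase reactions ±5 μM inhibitor (unless otherwise indicated). 0.99 is subtracted from the calculated ratio, so a non-inhibiting, non-inactivating compound scores zero. HSV-1 and human enzymes were assayed under their respective conditions.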

Human alphaherpesvirus 1 [3] = assay: Inactivation of HSV-1 ribonucleotide reductase at rate constant K inact; method in brief: as §1
[4] = target: T1, Ribonucleoside-diphosphate reductase RR1 (Homo sapiens) (UniProt P23921+Q7LG56+P31350); assay: Inhibition of human ribonucleotide reductase; format: protein-complex assay; set-up: concentration or dose not given beside the values; settings: concentration not given here
Method in brief: (§3)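 The ATP contributed about 3 μM iron, keeping inhibitors iron-complexed. Reactions ran ±5 μM inhibitor unless otherwise indicated. kinact (per hour, net over the control) and v0 came from iterative nonlinear least-squares fits of decelerating time courses.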

[5] = target: T1, Ribonucleoside-diphosphate reductase RR1 (Homo sapiens); assay: Inhibitory index against human ribonucleotide reductase; format: protein-complex assay; method in brief: as §2
[6] = target: T1, Ribonucleoside-diphosphate reductase RR1 (Homo sapiens); assay: Inactivation of human ribonucleotide reductase at rate constant K inact; format: protein-complex assay; method in brief: as §3
[7] = target: T1, Ribonucleoside-diphosphate reductase RR1 (Homo sapiens); assay: Apparent enzyme activity measured as the ratio of HSV-1 and human enzyme inhibition induces; format: functional; settings: Human alphaherpesvirus 1
Method in brief: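 Apparent selectivity is the ratio of HSV-1 to human inhibition indices, each from eq 1 at 5 μM inhibitor or at the indicated concentration for each enzyme.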

Human alphaherpesvirus 1 [8] = assay: Inhibitory index against HSV-1 ribonucleotide reductase calculated as, [1+k inact/f+0.01] where f = 1-% inhibition/100).; format: functional; method in brief: as §2
Human alphaherpesvirus 1 [9] = assay: Inactivation of HSV-1 ribonucleotide reductase by the compound (5 uM) at rate constant K inact.; format: functional; method in brief: as §1
[10] = target: T1, Ribonucleoside-diphosphate reductase RR1 (Homo sapiens); assay: Inhibition of human ribonucleotide reductase by the compound (5 uM); format: protein-complex assay; method in brief: as §3
Human alphaherpesvirus 1 [11] = assay: Inhibition of HSV-1 ribonucleotide reductase by the compound (5 uM); format: functional; method in brief: as §1
[12] = target: T1, Ribonucleoside-diphosphate reductase RR1 (Homo sapiens); assay: Inhibitory index against human ribonucleotide reductase calculated as, [1+k inact/f+0.01] where f = 1-% inhibition/100).; format: protein-complex assay; method in brief: as §2
[13] = target: T1, Ribonucleoside-diphosphate reductase RR1 (Homo sapiens); assay: Inactivation of human ribonucleotide reductase by the compound (5 uM) at rate constant K inact.; format: protein-complex assay; method in brief: as §3

With `O=C(NNC(=S)N/N=C/c1ccccn1)Nc1ccccc1Cl` the inhibition (Human alphaherpesvirus 1 [1]) was 14%, the Inhibitory index (Human alphaherpesvirus 1 [2]) was 27 and the kinact (Human alphaherpesvirus 1 [3]) was 23 h⁻¹. It also gave an inhibition [4] of 66%, an Inhibitory index [5] of 1.9 and a kinact [6] of 0 h⁻¹. The Apparent selectivity (HSV-1/human inhibition index ratio) [7] was 14.
`C/C(=N\N=C(/S)N/N=C(\S)Nc1ccc(Cl)c([N+](=O)[O-])c1)c1ccccn1` showed an inhibition (Human alphaherpesvirus 1 [1]) of 7%, an Inhibitory index (Human alphaherpesvirus 1 [2]) of 48 and a kinact (Human alphaherpesvirus 1 [3]) of 45 h⁻¹. It also gave an inhibition [4] of 20%, an Inhibitory index [5] of 0.24 and a kinact [6] of 0 h⁻¹. For the same molecule, the Apparent selectivity (HSV-1/human inhibition index ratio) [7] was 200.
With `C/C(=N\N=C(/S)N/N=C(\S)Nc1cccnc1)c1ccccn1` the Inhibitory index (Human alphaherpesvirus 1 [8]) was 11, the kinact (Human alphaherpesvirus 1 [9]) was 9 h⁻¹ and the inhibition [10] was 43%. For the same molecule, the Inhibition (Human alphaherpesvirus 1 [11]) was 18%, the Inhibitory index [12] was 0.73 and the kinact [13] was 0 h⁻¹. It also gave an Apparent selectivity (HSV-1/human inhibition index ratio) [7] of 15.
In the case of `C/C(=N\N=C(/S)N/N=C(\S)Nc1ccc(Cl)cc1C)c1ccccn1`, the inhibition (Human alphaherpesvirus 1 [1]) is reported as 31%, the Inhibitory index (Human alphaherpesvirus 1 [2]) is reported as 42 and the kinact (Human alphaherpesvirus 1 [3]) is reported as 29 h⁻¹. The inhibition [4] was 55%, the Inhibitory index [5] was 3.4 and the kinact [6] was 1 h⁻¹. The Apparent selectivity (HSV-1/human inhibition index ratio) [7] was 12.
`Cc1cccc(/C=N/N=C(\S)N/N=C(\S)Nc2ccccc2Cl)n1` was tested, and the inhibition (Human alphaherpesvirus 1 [1]) was 41%, the Inhibitory index (Human alphaherpesvirus 1 [2]) was 27 and the kinact (Human alphaherpesvirus 1 [3]) was 16 h⁻¹. For the same molecule, the inhibition [4] was 65%, the Inhibitory index [5] was 1.8 and the kinact [6] was 0 h⁻¹. It also gave an Apparent selectivity (HSV-1/human inhibition index ratio) [7] of 15.
`C/C(=N\N=C(/S)N/N=C(\S)Nc1cc(Cl)c(Cl)cc1Cl)c1ccccn1` was tested, and the inhibition (Human alphaherpesvirus 1 [1]) was 22%, the Inhibitory index (Human alphaherpesvirus 1 [2]) was 21 and the kinact (Human alphaherpesvirus 1 [3]) was 16 h⁻¹. The inhibition [4] was 3%, the Inhibitory index [5] was 0.03 and the kinact [6] was 0 h⁻¹. It also gave an Apparent selectivity (HSV-1/human inhibition index ratio) [7] of 680.
For `C/C(=N\N=C(/S)N/N=C(\S)Nc1cc(Cl)ccc1Cl)c1ccccn1`, the inhibition (Human alphaherpesvirus 1 [1]) was 8%, the Inhibitory index (Human alphaherpesvirus 1 [2]) was 59 and the kinact (Human alphaherpesvirus 1 [3]) was 55 h⁻¹. The inhibition [4] was 20%, the Inhibitory index [5] was 0.24 and the kinact [6] was 0 h⁻¹. It also gave an Apparent selectivity (HSV-1/human inhibition index ratio) [7] of 240.
Molecule `C/C(=N\N=C(/S)N/N=C(\S)Nc1cccc(Br)c1)c1ccccn1` has an inhibition (Human alphaherpesvirus 1 [1]) of 15%, an Inhibitory index (Human alphaherpesvirus 1 [2]) of 47 and a kinact (Human alphaherpesvirus 1 [3]) of 40 h⁻¹. It also gave an inhibition [4] of 21%, an Inhibitory index [5] of 2.8 and a kinact [6] of 2 h⁻¹. It also gave an Apparent selectivity (HSV-1/human inhibition index ratio) [7] of 17.
`C/C(=N\N=C(/S)N/N=C(\S)Nc1ccc([N+](=O)[O-])cc1)c1ccccn1` gave an inhibition (Human alphaherpesvirus 1 [1]) of 14%, an Inhibitory index (Human alphaherpesvirus 1 [2]) of 38 and a kinact (Human alphaherpesvirus 1 [3]) of 33 h⁻¹. For the same molecule, the inhibition [4] was 56%, the Inhibitory index [5] was 4.2 and the kinact [6] was 1.3 h⁻¹. For the same molecule, the Apparent selectivity (HSV-1/human inhibition index ratio) [7] was 9.1.
`COc1ccc([N+](=O)[O-])cc1/N=C(\S)N/N=C(\S)N/N=C(\C)c1ccccn1` was tested, and the inhibition (Human alphaherpesvirus 1 [1]) was 44%, the Inhibitory index (Human alphaherpesvirus 1 [2]) was 71 and the kinact (Human alphaherpesvirus 1 [3]) was 40 h⁻¹. The inhibition [4] was 11%, the Inhibitory index [5] was 3.5 and the kinact [6] was 3 h⁻¹. It also gave an Apparent selectivity (HSV-1/human inhibition index ratio) [7] of 21.
For `C/C(=N\N=C(/S)N/N=C(\S)Nc1ccc(C(C)(C)C)cc1)c1ccccn1`, the inhibition (Human alphaherpesvirus 1 [1]) was 10% and the kinact (Human alphaherpesvirus 1 [3]) was 16 h⁻¹.
Work on `C/C(=N\N=C(/S)N/N=C(\S)Nc1ccc(C)cc1)c1ccccn1` yielded an inhibition (Human alphaherpesvirus 1 [1]) of 25%, an Inhibitory index (Human alphaherpesvirus 1 [2]) of 21 and a kinact (Human alphaherpesvirus 1 [3]) of 16 h⁻¹. The inhibition [4] was 64%, the Inhibitory index [5] was 7 and the kinact [6] was 2 h⁻¹. It also gave an Apparent selectivity (HSV-1/human inhibition index ratio) [7] of 3.
With `CC(C)C/C(=N\N=C(/S)N/N=C(\S)Nc1ccccc1Cl)c1ccccn1` the inhibition (Human alphaherpesvirus 1 [1]) was 38%, the Inhibitory index (Human alphaherpesvirus 1 [2]) was 23 and the kinact (Human alphaherpesvirus 1 [3]) was 14 h⁻¹. The inhibition [4] was 25%, the Inhibitory index [5] was 0.33 and the kinact [6] was 0 h⁻¹. For the same molecule, the Apparent selectivity (HSV-1/human inhibition index ratio) [7] was 70.
In the case of `C/C(=N\N=C(/S)N/N=C(\S)Nc1ccc(Cl)cc1)c1ccccn1`, the inhibition (Human alphaherpesvirus 1 [1]) is reported as 61%, the Inhibitory index (Human alphaherpesvirus 1 [2]) is reported as 99 and the kinact (Human alphaherpesvirus 1 [3]) is reported as 39 h⁻¹. The inhibition [4] was 73%, the Inhibitory index [5] was 2.6 and the kinact [6] was 0 h⁻¹. For the same molecule, the Apparent selectivity (HSV-1/human inhibition index ratio) [7] was 38.
With `C/C(=N\N=C(/S)N/N=C(\S)Nc1ccccc1I)c1ccccn1` the inhibition (Human alphaherpesvirus 1 [1]) was 18%, the Inhibitory index (Human alphaherpesvirus 1 [2]) was 35 and the kinact (Human alphaherpesvirus 1 [3]) was 29 h⁻¹. It also gave an inhibition [4] of 23%, an Inhibitory index [5] of 5.4 and a kinact [6] of 4 h⁻¹. The Apparent selectivity (HSV-1/human inhibition index ratio) [7] was 6.5.
`C/C(=N\N=C(/S)N/N=C(\S)Nc1ccccc1C(F)(F)F)c1ccccn1` was tested, and the inhibition (Human alphaherpesvirus 1 [1]) was 6%, the Inhibitory index (Human alphaherpesvirus 1 [2]) was 11 and the kinact (Human alphaherpesvirus 1 [3]) was 10 h⁻¹. For the same molecule, the inhibition [4] was 43%, the Inhibitory index [5] was 5.9 and the kinact [6] was 3 h⁻¹. For the same molecule, the Apparent selectivity (HSV-1/human inhibition index ratio) [7] was 1.8.
Work on `COc1cccc(N/C(S)=N/N=C(\S)N/N=C(\C)c2ccccn2)c1` yielded an inhibition (Human alphaherpesvirus 1 [1]) of 6.7%, an Inhibitory index (Human alphaherpesvirus 1 [2]) of 22 and a kinact (Human alphaherpesvirus 1 [3]) of 21 h⁻¹. For the same molecule, the inhibition [4] was 58%, the Inhibitory index [5] was 1.7 and the kinact [6] was 7 h⁻¹. For the same molecule, the Apparent selectivity (HSV-1/human inhibition index ratio) [7] was 1.3.
